# Laboratory results taken from ChEMBL document CHEMBL3785035, “Phase II Metabolic Pathways of Spectinamide Antitubercular Agents: A Comparative Study of the Reactivity of 4-Substituted Pyridines to Glutathione Conjugation” (Medchemcomm, 2016).
# Assays:
# Type in all cases: ADME, subcellular
# [1] = Half life in rat liver S9 fraction at 100 uM preincubated for 5 mins followed by glutathione addition measured after 2 hrs by LC-MS/MS analysis
# Outline: (§1)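 S9 (rat or human) at 10 mg/mL in 0.1 M potassium phosphate pH 7.4, with 1 mM MgCl2. Preincubated 5 min at 37 °C, 150 rpm, then started with glutathione (0.2 mM in incubation). Controls lacked glutathione. Sampled 0–120 min, quenched in ice-cold methanol with internal standard. Parent measured by HILIC LC-MS/MS and expressed as % of time zero. Mean with %CV.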
# [2] = Metabolic stability in rat liver S9 fraction assessed as parent compound remaining at 100 uM preincubated for 5 mins followed by UDPGA addition measured after 2 hrs by LC-MS/MS analysis; settings: read-out: Stability
# Outline: (§2)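 Glucuronidation: 2 mg/mL rat or human S9 in 0.1 M potassium phosphate pH 7.4, activated with alamethicin (50 μg) 15 min on ice. Then 1 mM MgCl2 was added, with 5 min preincubation at 37 °C. Started with UDPGA (5 mM in incubation); controls without UDPGA. Samples taken to 120 min and quenched with methanol plus internal standard. LC-MS/MS; % parent relative to time zero.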
# [3] = (§3) Metabolic stability in rat liver S9 fraction assessed as parent compound remaining at 100 uM preincubated for 5 mins followed by PAPS addition measured after 2 hrs by LC-MS/MS analysis; settings: liver S9 fraction, read-out: Stability
# Outline: (§4)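 Sulfation incubation: rat or human liver S9 at 2 mg/mL in 0.1 M potassium phosphate pH 7.4 with 1 mM MgCl2. Preincubated 5 min at 37 °C, then started with PAPS (0.2 mM in incubation). Controls lacked PAPS. Aliquots taken over 120 min and quenched in cold methanol with internal standard. LC-MS/MS read-out; parent remaining expressed against time zero.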
# [4] = Half life in human liver S9 fraction at 100 uM preincubated for 5 mins followed by glutathione addition measured after 2 hrs by LC-MS/MS analysis; outline: as §1
# [5] = Metabolic stability in rat liver S9 fraction assessed as parent compound remaining at 100 uM preincubated for 5 mins followed by glutathione addition measured after 2 hrs by LC-MS/MS analysis; settings: read-out: Stability; outline: as §1
# [6] = Metabolic stability in human liver S9 fraction assessed as parent compound remaining at 100 uM preincubated for 5 mins followed by UDPGA addition measured after 2 hrs by LC-MS/MS analysis; settings: read-out: Stability; outline: as §2
# [7] = (§5) Metabolic stability in human liver S9 fraction assessed as parent compound remaining at 100 uM preincubated for 5 mins followed by PAPS addition measured after 2 hrs by LC-MS/MS analysis; settings: liver S9 fraction; outline: as §4
# [8] = Metabolic stability in human liver S9 fraction assessed as parent compound remaining at 100 uM preincubated for 5 mins followed by glutathione addition measured after 2 hrs by LC-MS/MS analysis; settings: read-out: Stability; outline: as §1
# [9] = tested on: Liver; assay: as §3; settings: s9, 2 h, 100 µM; outline: as §4
# [10] = tested on: Liver; assay: as §5; settings: s9, 2 h, 100 µM; outline: as §4
SMILES,half-life at 100 µM [1] [h],"remaining at 2 h, 100 µM [2] [%]","remaining at 2 h, 100 µM [3] [%]",half-life at 100 µM [4] [h],"remaining at 2 h, 100 µM [5] [%]","remaining at 2 h, 100 µM [6] [%]","remaining at 2 h, 100 µM [7] [%]","remaining at 2 h, 100 µM [8] [%]",Stability [9],Stability [10] [%]
CN[C@@H]1[C@H](O)[C@H](NC)[C@H]2O[C@]3(O)[C@H](O[C@@H]2[C@H]1O)O[C@H](C)C[C@H]3NC(=O)Cc1cc(Cl)c(F)cn1,> 50,> 93,> 95,> 50,98.6,> 93,> 96,98.6,,
CC(=O)Nc1ccc(O)cc1 [ACETAMINOPHEN],1.48,,,4.4,43,,,74.5,,
CN[C@@H]1[C@H](O)[C@H](NC)[C@H]2O[C@]3(O)[C@H](O[C@@H]2[C@H]1O)O[C@H](C)C[C@H]3NC(=O)Cc1ccc(O)cn1,> 50,> 93,> 95,> 50,98.6,> 93,> 96,99.9,,
CN[C@@H]1[C@H](O)[C@H](NC)[C@H]2O[C@]3(O)[C@H](O[C@@H]2[C@H]1O)O[C@H](C)C[C@H]3NC(=O)Cc1ccc(Cl)cn1,> 50,> 93,> 95,> 50,99.4,> 93,> 96,99.9,,
CN[C@@H]1[C@H](O)[C@H](NC)[C@H]2O[C@]3(O)[C@H](O[C@@H]2[C@H]1O)O[C@H](C)C[C@H]3NC(=O)Cc1cc(Cl)ccn1,3.35,> 93,,> 50,71.9,> 93,,98.7,88%,> 96
CN[C@@H]1[C@H](O)[C@H](NC)[C@H]2O[C@]3(O)[C@H](O[C@@H]2[C@H]1O)O[C@H](C)C[C@H]3NC(=O)Cc1cc(Cl)c(C)cn1,0.66,> 93,,23,12.9,> 93,,93.5,Stable,91
CN[C@@H]1[C@H](O)[C@H](NC)[C@H]2O[C@]3(O)[C@H](O[C@@H]2[C@H]1O)O[C@H](C)C[C@H]3NC(=O)Cc1ccc(F)cn1,32.6,> 93,> 95,> 50,96.6,> 93,> 96,98.7,,
CN[C@@H]1[C@H](O)[C@H](NC)[C@H]2O[C@]3(O)[C@H](O[C@@H]2[C@H]1O)O[C@H](C)C[C@H]3NC(=O)Cc1ccccn1,> 50,> 93,,38,99.8,> 93,,96.7,89%,> 96
CN[C@@H]1[C@H](O)[C@H](NC)[C@H]2O[C@]3(O)[C@H](O[C@@H]2[C@H]1O)O[C@H](C)C[C@H]3NC(=O)Cc1cc(Cl)c(OC)cn1,6.7,> 93,> 95,> 50,81.1,> 93,> 96,98.8,,
